Data published in ChEMBL document CHEMBL1149155, “Development of a new radioligand, N-(5-fluoro-2-phenoxyphenyl)-N-(2-[18F]fluoroethyl-5-methoxybenzyl)acetamide, for pet imaging of peripheral benzodiazepine receptor in primate brain” (J Med Chem, 2004).
pIC50, pKi: −log10 of the molar value.

What was measured:
Mus musculus [1] = species on record: Mus musculus; assay: Compound was tested for radioactivity level in mice adrenal glands (Compound is radiolabeled); format: ADME, organism-based, Adrenal gland; conditions: in vivo
Outline: (§1)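 Male ddY mice (30–40 g, 9 weeks) given 18F-ligand in saline (average 8 MBq) via tail vein; four per time point killed at 5, 15, 30, 60, 120 min. Brain, liver, lung, heart, kidney, adrenal, bone and blood weighed and gamma-counted; decay-corrected %ID/g wet tissue.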

Mus musculus [2] = species on record: Mus musculus; assay: Compound was tested for radioactivity level in mice brain (Compound is radiolabeled); 2.2-4.9% ID/g; format: ADME, organism-based; conditions: in vivo; outline: as §1
Mus musculus [3] = species on record: Mus musculus; assay: Compound was tested for radioactivity level in mice kidney (Compound is radiolabeled); format: ADME, organism-based; conditions: in vivo; outline: as §1
Mus musculus [4] = species on record: Mus musculus; assay: Compound was tested for radioactivity level in mice lungs (Compound is radiolabeled); format: ADME, organism-based; conditions: in vivo; outline: as §1
Mus musculus [5] = species on record: Mus musculus; assay: Compound (0.09% dose/g) was tested for accumulation in mice bone (Compound is radiolabeled) after 120 min; No increase; format: ADME, organism-based, Bone element; conditions: in vivo, 2 h; outline: as §1
[6] = Half life was determined; format: ADME; conditions: rat
[7] = target: GABA-A receptor; anion channel; assay: In vitro inhibition of [11C]flumazenil binding to GABA-A central benzodiazepine receptor of rat brain
Outline: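 Rat brain sagittal cryosections (20 μm, male Sprague-Dawley) preincubated 20 min at 25 °C in 50 mM Tris-HCl pH 7.4, then incubated 30 min at 37 °C with [11C]flumazenil (1 nM) and compound 0.1–1000 nM; nonspecific binding defined with 10 μM flumazenil. Cerebellum radioactivity read by imaging plate; probit-derived IC50 converted to Ki; n = 3.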

Translocator protein [8] = target: Translocator protein (Rattus norvegicus, UniProt P16257); assay: In vitro inhibition of [11C]2 binding to Peripheral benzodiazepine receptor (PBR) in rat brain; format: tissue-based
[9] = Partition coefficient of the compound; format: physicochemical; conditions: octanol/water
Outline: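 LogD measured by shake-flask partition between phosphate buffer (pH 7.4) and octanol; mean of n = 3.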

Mus musculus [10] = species on record: Mus musculus; assay: Compound (0.31% dose/g) was tested for accumulation in mice bone (Compound is radiolabeled) after 30 min; Low increase; format: ADME, organism-based; conditions: in vivo, 0.5 h; outline: as §1
Mus musculus [11] = species on record: Mus musculus; assay: Compound was tested for radioactivity level in mice heart (Compound is radiolabeled); format: ADME, organism-based; conditions: in vivo; outline: as §1
[12] = target: GABA-A receptor; anion channel; assay: Inhibition of [11C]flumazenil binding to GABA-A central benzodiazepine receptor of monkey brain
Translocator protein [13] = target: Translocator protein (Homo sapiens, UniProt P30536); assay: Binding affinity for Peripheral benzodiazepine receptor compared to [11C]2 in monkey brain (No affinity); design: species or system Cercopithecidae; conditions: target entry is the homologue from another species
Translocator protein (Homo sapiens, UniProt P30536), sequence (P30536 whole entry): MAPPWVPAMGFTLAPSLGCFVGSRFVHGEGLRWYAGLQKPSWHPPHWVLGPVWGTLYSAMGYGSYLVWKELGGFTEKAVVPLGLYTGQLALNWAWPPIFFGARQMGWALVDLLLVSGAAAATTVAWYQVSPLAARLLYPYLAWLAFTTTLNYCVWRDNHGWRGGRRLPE

Translocator protein (Rattus norvegicus, UniProt P16257), sequence (P16257 whole entry, looked up): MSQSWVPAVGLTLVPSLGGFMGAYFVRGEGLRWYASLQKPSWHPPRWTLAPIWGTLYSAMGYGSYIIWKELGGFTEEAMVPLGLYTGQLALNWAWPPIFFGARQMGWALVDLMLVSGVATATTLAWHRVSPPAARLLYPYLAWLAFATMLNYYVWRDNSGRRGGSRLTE

Radioactivity level (Mus musculus [1]) [%]	Radioactivity level (Mus musculus [2]) [%]	Radioactivity level (Mus musculus [3]) [%]	Radioactivity level (Mus musculus [4]) [%]	Activity (Mus musculus [5])	T1/2 [6] [h]	pKi [7]	pKi (Translocator protein [8])	logD [9]	Activity (Mus musculus [10])	Radioactivity level (Mus musculus [11]) [%]	pIC50 [12]	IC50 (Translocator protein [13])	Compound
> 5	< 4.9	> 5	> 5	Not Active	1.83	< 6.00	10.11	3.81	Partially active	> 5			COc1ccc(OCCF)c(CN(C(C)=O)c2cc(F)ccc2Oc2ccccc2)c1
						< 6.00	7.74	4.65					COc1ccc(OCCOS(=O)(=O)c2ccc(C)cc2)c(CN(C(C)=O)c2cc(F)ccc2Oc2ccccc2)c1
						< 6.00	9.80	3.65					COc1ccc(OC)c(CN(C(C)=O)c2cc(F)ccc2Oc2ccccc2)c1
> 5		> 5	> 5	5.6%	1.83	< 6.00	9.77	3.7		> 5			COc1ccc(OCF)c(CN(C(C)=O)c2cc(F)ccc2Oc2ccccc2)c1
						< 6.00	8.32	4.02					COc1ccc(OCI)c(CN(C(C)=O)c2cc(F)ccc2Oc2ccccc2)c1
											< 5.00	Not Active	CC(=O)Nc1cc(F)ccc1Oc1ccccc1
						< 6.00		2.78					CCC(C)N(C)C(=O)c1cc2ccccc2c(-c2ccccc2Cl)n1 (stereo not drawn) [PK-11195]
